pIC50: −log10 of the molar value. Calls of active or inactive are those of the source. The calls are words filed in the database; no cut-off is given here.
Experiments:
[1] = system: HT-29; assay: Antiproliferative activity against human HT-29 cells after 2 days by MTT assay; assay type: functional, cell-based; details: HT-29, 48 h
[2] = system: MCF7; assay: Antiproliferative activity against human MCF7 cells after 2 days by MTT assay; assay type: functional, cell-based; details: MCF7, 48 h
[3] = system: A549; assay: Antiproliferative activity against human A549 cells after 2 days by MTT assay; assay type: functional, cell-based; details: A549, 48 h
[4] = system: HEK293; assay: Antiproliferative activity against HEK293 cells after 2 days by MTT assay; assay type: ADME, cell-based; details: Homo sapiens, HEK293, 48 h
[5] = system: A549; assay: Cell cycle arrest in human A549 cells assessed as accumulation at sub-G0 phase at 7.5 nM after 24 hrs by propidium iodide staining based flow cytometry (reference value: 2 +/- 1%); assay type: functional
How it was run: (§1)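 A549 cells kept in DMEM (1 g/L glucose, 2 mM glutamine, antibiotics, amphotericin B, 10% FBS), treated 24 h with compound from 10 mM DMSO stock; fixed, RNase-treated, stained with propidium iodide, DNA content read by flow cytometry for phase distribution. Average (±SD) of two experiments.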

[6] = system: A549; assay: Cell cycle arrest in human A549 cells assessed as accumulation at G0/G1 phase at 7.5 nM after 24 hrs by propidium iodide staining based flow cytometry (reference value: 73 +/- 3%); assay type: functional; how it was run: as §1
[7] = system: A549; assay: Cell cycle arrest in human A549 cells assessed as accumulation at S phase at 7.5 nM after 24 hrs by propidium iodide staining based flow cytometry (reference value: 15 +/- 6%); assay type: functional; how it was run: as §1
[8] = system: A549; assay: Cell cycle arrest in human A549 cells assessed as accumulation at G2/M phase at 7.5 nM after 24 hrs by propidium iodide staining based flow cytometry (reference value: 11 +/- 4%); assay type: functional; how it was run: as §1
[9] = system: A549; assay: Cell cycle arrest in human A549 cells assessed as accumulation at G2/M phase at antiproliferative IC50 after 24 hrs by propidium iodide staining based flow cytometry; assay type: functional; how it was run: as §1
[10] = system: HT-29; assay: Downregulation of c-Myc gene expression in human HT-29 cells assessed as c-Myc mRNA level at 3 nM after 48 hrs by RT-PCR method (reference value: 100%); assay type: functional
How it was run: (§2)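 HT-29 cells (1.5 x 10^5 per well, six-well plate) seeded 24 h, then exposed 48 h with DMSO control; total RNA extracted, target mRNA quantified by TaqMan RT-qPCR, normalized to β-actin, expressed as percentage of control. At least three measurements; one-sample t-tests.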

[11] = system: HT-29; assay: Downregulation of hTERT gene expression in human HT-29 cells assessed as hTERT mRNA level at 3 nM after 48 hrs by RT-PCR method (reference value: 100%); assay type: functional; how it was run: as §2
[12] = system: HT-29; assay: Downregulation of VEGF gene expression in human HT-29 cells assessed as VEGF mRNA level at 3 nM after 48 hrs by RT-PCR method (reference value: 100%); assay type: functional; how it was run: as §2
[13] = system: HT-29; assay: Inhibition of VEGF protein secretion in human HT-29 cells assessed as VEGF protein level at 3 nM after 48 hrs by ELISA (reference value: 100%); assay type: functional; design: scale not given: the % may be the effect or the level left
How it was run: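 HT-29 cells (1.5 x 10^5 per well, six-well plate) seeded 24 h, then treated 48 h with DMSO control; secreted VEGF in culture supernatant measured by human VEGF ELISA kit, expressed as percentage of control. At least three measurements.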

[14] = Selectivity index, ratio of IC50 for HEK293 cells to IC50 for human HT-29 cells; details: HEK293 cells versus HT-29 cells
[15] = Selectivity index, ratio of IC50 for HEK293 cells to IC50 for human MCF7 cells; details: HEK293 cells versus MCF7 cells
[16] = Selectivity index, ratio of IC50 for HEK293 cells to IC50 for human A549 cells; details: HEK293 cells versus A549 cells
[17] = system: A549; assay: Cell cycle arrest in human A549 cells assessed as accumulation at sub-G0 phase at 15 nM after 24 hrs by propidium iodide staining based flow cytometry (reference value: 2 +/- 1%); assay type: functional
How it was run: (§3)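 A549 cells maintained in DMEM (1 g/L glucose, 2 mM glutamine, penicillin/streptomycin/amphotericin B, 10% FBS) and treated for 24 h. Cells were then fixed, RNase-treated and stained with propidium iodide. DNA content was measured by flow cytometry to give cell-cycle phase distribution, including a sub-G1 peak. Data are means (±SD) of two experiments.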

[18] = system: A549; assay: Cell cycle arrest in human A549 cells assessed as accumulation at G0/G1 phase at 15 nM after 24 hrs by propidium iodide staining based flow cytometry (reference value: 73 +/- 3%); assay type: functional; how it was run: as §3
[19] = system: A549; assay: Cell cycle arrest in human A549 cells assessed as accumulation at S phase at 15 nM after 24 hrs by propidium iodide staining based flow cytometry (reference value: 15 +/- 6%); assay type: functional; how it was run: as §3
[20] = system: A549; assay: Cell cycle arrest in human A549 cells assessed as accumulation at G2/M phase at 15 nM after 24 hrs by propidium iodide staining based flow cytometry (reference value: 11 +/- 4%); assay type: functional; how it was run: as §3
[21] = system: A549; assay: Cell cycle arrest in human A549 cells assessed as accumulation at sub-G0 phase at 50 nM after 24 hrs by propidium iodide staining based flow cytometry (reference value: 2 +/- 1%); assay type: functional; how it was run: as §3
[22] = system: A549; assay: Cell cycle arrest in human A549 cells assessed as accumulation at G0/G1 phase at 50 nM after 24 hrs by propidium iodide staining based flow cytometry (reference value: 73 +/- 3%); assay type: functional; how it was run: as §3
[23] = system: A549; assay: Cell cycle arrest in human A549 cells assessed as accumulation at S phase at 50 nM after 24 hrs by propidium iodide staining based flow cytometry (reference value: 15 +/- 6%); assay type: functional; how it was run: as §3
[24] = system: A549; assay: Cell cycle arrest in human A549 cells assessed as accumulation at G2/M phase at 50 nM after 24 hrs by propidium iodide staining based flow cytometry (reference value: 11 +/- 4%); assay type: functional; how it was run: as §3
[25] = system: HT-29; assay: Downregulation of c-Myc gene expression in human HT-29 cells assessed as c-Myc mRNA level at 10 nM after 48 hrs by RT-PCR method (reference value: 100%); assay type: functional
How it was run: (§4)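 HT-29 cells were taken at 70–80% confluence and seeded at 1.5 x 10^5 per well. After 24 h they were exposed to compound for 48 h. Total RNA was isolated and TaqMan RT-qPCR run for VEGF-A, c-MYC and hTERT, normalized to β-actin. Expression is given as percent of DMSO control, with at least three measurements and one-sample t-tests.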

[26] = system: HT-29; assay: Downregulation of hTERT gene expression in human HT-29 cells assessed as hTERT mRNA level at 10 nM after 48 hrs by RT-PCR method (reference value: 100%); assay type: functional; how it was run: as §4
[27] = system: HT-29; assay: Downregulation of VEGF gene expression in human HT-29 cells assessed as VEGF mRNA level at 10 nM after 48 hrs by RT-PCR method (reference value: 100%); assay type: functional; how it was run: as §4
[28] = system: HT-29; assay: Inhibition of VEGF protein secretion in human HT-29 cells assessed as VEGF protein level at 10 nM after 48 hrs by ELISA (reference value: 100%); assay type: functional; design: scale not given: the % may be the effect or the level left

| SMILES | pIC50 [1] | pIC50 [2] | pIC50 [3] | pIC50 [4] | Activity [9] | Activity [10] [%] | Activity [11] [%] | Activity [12] [%] | Activity [13] [%] | other results |
| --- | --- | --- | --- | --- | --- | --- | --- | --- | --- | --- |
| COc1cc2c(c(OC)c1OC)-c1ccc(OC)c(=O)cc1[C@@H](NC(=O)CF)CC2 | 8.33 | 8.14 | 8.11 | 8.15 | Active | >100 | >100 | >100 | 88 | Activity [5]: 2%; Activity [6]: 25%; Activity [7]: 15%; Activity [8]: 60% |
| CCCCCc1ccc(C(=O)N[C@H]2CCc3cc(OC)c(OC)c(OC)c3-c3ccc(OC)c(=O)cc32)cc1 | 8.38 | 8.24 | 8.90 | 8.80 | – | – | – | – | – | selectivity ratio [14]: 0.4; selectivity ratio [15]: 0.3; selectivity ratio [16]: 1.3 |
| COc1cc2c(c(OC)c1OC)-c1ccc(OC)c(=O)cc1[C@@H](NC(=O)CCl)CC2 | 8.34 | 7.54 | 7.91 | 8.34 | Active | 74 | 66 | 76 | 100 | Activity [17]: 2%; Activity [18]: 22%; Activity [19]: 20%; Activity [20]: 55% |
| COc1cc2c(c(OC)c1OC)-c1ccc(OC)c(=O)cc1[C@@H](NC(=O)c1ccc(C)cc1)CC2 | 8.05 | 7.51 | 8.06 | 7.79 | – | – | – | – | – | Activity [21]: 13%; Activity [22]: 44%; Activity [23]: 26%; Activity [24]: 16% |
| COc1cc2c(c(OC)c1OC)-c1ccc(OC)c(=O)cc1[C@@H](NC(=O)CC1CCCCC1)CC2 | 8.06 | 8.05 | 7.71 | 7.98 | – | – | – | – | – | – |
| COc1cc2c(c(OC)c1OC)-c1ccc(OC)c(=O)cc1[C@@H](NC(=O)CI)CC2 | 8.00 | 8.39 | 7.51 | 7.72 | – | – | – | – | – | Activity [25]: 42%; Activity [26]: 59%; Activity [27]: 42%; Activity [28]: 89% |

Source: ChEMBL document CHEMBL4196091 (Eur J Med Chem, 2018)
